pIC50: −log10 of the molar value. Active and inactive are the calls of the source. The calls are words filed in the database; no cut-off is given here.

Assay [1] can be described thus: Inhibition of bacterial class B1 metallo beta-lactamase IMP-1 assessed as reduction in breakdown of cephalosporin FC-5 after 10 mins by fluorescence method. Also noted: species or system Bacteria. An outline of the steps: (§1)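 Enzyme levels: L1 50 pM, IMP-1 20 pM, NDM-1 20 pM, VIM-1 100 pM, VIM-2 500 pM. Inhibitor pre-incubated with enzyme 10 min. Initial rates by fluorescence (ex 380/em 460 nm). Four-parameter fit for IC50.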

A short description of assay [2]: Inhibition of bacterial class B1 metallo beta-lactamase NDM-1 assessed as reduction in breakdown of cephalosporin FC-5 after 10 mins by fluorescence method. Further details: species or system Bacteria. An outline of the steps: (§2)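 Enzyme levels: L1 50 pM, IMP-1 20 pM, NDM-1 20 pM, VIM-1 100 pM, VIM-2 500 pM. Inhibitor pre-incubated with enzyme 10 min. Four-parameter fit for IC50.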

Assay [3] in a line: Inhibition of bacterial class B1 metallo beta-lactamase VIM-1 assessed as reduction in breakdown of cephalosporin FC-5 after 10 mins by fluorescence method. Also noted: species or system Bacteria. Put shortly:
as §2

Assay [4] can be described thus: Inhibition of bacterial class B1 metallo beta-lactamse VIM-2 assessed as reduction in breakdown of cephalosporin FC-5 after 10 mins by fluorescence method. Further details: species or system Bacteria. An outline of the steps:
as §1

Assay [5] in a line: Inhibition of Aeromonas hydrophila class B2 metallo beta-lactamse CphA assessed as reduction in meropenem hydrolysis after 10 mins by UV absorbance method.
Assay [6] in a line: Inhibition of Stenotrophomonas maltophilia class B3 metallo beta-lactamse L1 assessed as reduction in breakdown of cephalosporin FC-5 after 10 mins by fluorescence method. An outline of the steps:
as §1

Assay [7] in a line: Inhibition of Pseudomonas aeruginosa class C serine beta-lactamase AmpC assessed as reduction in breakdown of cephalosporin FC-5 after 10 mins by fluorescence method. An outline of the steps: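 AmpC at 500 pM was pre-incubated with inhibitor for 10 min at room temperature in phosphate buffer, pH 7.4, with 0.01% (v/v) Triton X-100, then given 5 μM FC5. Initial hydrolysis rates were read by fluorescence (ex 380 nm, em 460 nm), and IC50 was taken from a four-parameter log(inhibitor) vs response fit.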

Assay [8] in a line: Inhibition of bacterial class D serine beta-lactamase OXA-10 assessed as reduction in breakdown of cephalosporin FC-5 after 10 mins by fluorescence method. Also noted: species or system Bacteria. An outline of the steps: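 Run in SBL buffer (phosphate pH 7.4, 0.01% v/v Triton X-100) at room temperature with 5 μM FC5. Enzyme levels: OXA-10 250 pM, OXA-48 12.5 nM. Enzyme pre-incubated with inhibitor 10 min. Initial rates by fluorescence (ex 380/em 460 nm). IC50 from a four-parameter log(inhibitor) fit.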

The nature of assay [9]: Inhibition of bacterial class D serine beta-lactamase OXA-10 assessed as reduction in breakdown of cephalosporin FC-5 in presence of aqueous sodium bicarbonate after 10 mins by fluorescence method. Also noted: species or system Bacteria. Put shortly:
(§3)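 SBL buffer (phosphate pH 7.4, 0.01% v/v Triton X-100) supplemented with 100 mM NaHCO3, room temperature, FC5 5 μM. Enzyme levels: OXA-10 250 pM, OXA-48 12.5 nM. Inhibitor pre-incubated with enzyme 10 min. Initial rates by fluorescence at 380/460 nm. IC50 from a four-parameter fit.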

Assay [10] is described as follows: Inhibition of bacterial class D serine beta-lactamase OXA-48 assessed as reduction in breakdown of cephalosporin FC-5 in presence of aqueous sodium bicarbonate after 10 mins by fluorescence method. Further details: species or system Bacteria. Put shortly:
as §3

For the next assay, the target named is Beta-lactamase OXA-10 (Pseudomonas aeruginosa, UniProt P14489). Nature of the assay: Inhibition of Pseudomonas aeruginosa class D serine beta-lactamase OXA-10 expressed in Escherichia coli BL21(DE3) cells assessed as reduction in breakdown of cephalosporin FC-5 in presence of aqueous sodium bicarbonate after 10 to 300 mins by fluorescence method.
Assay [11] in a line: Inhibition of recombinant bacterial class B1 metallo beta-lactamase IMP-1 expressed in Escherichia coli assessed as reduction in breakdown of cephalosporin FC-5 preincubated for 10 mins followed by cephalosporin FC-5 addition by fluorescence method. Also noted: species or system Bacteria. An outline of the steps: as §1
Assay [12] can be described thus: Inhibition of recombinant bacterial class B1 metallo beta-lactamase NDM-1 expressed in Escherichia coli assessed as reduction in breakdown of cephalosporin FC-5 preincubated for 10 mins followed by cephalosporin FC-5 addition by fluorescence method. Also noted: species or system Bacteria. An outline of the steps: as §1
A short description of assay [13]: Inhibition of Pseudomonas aeruginosa PAO1 class C serine beta-lactamase N-terminal His- tagged AmpC expressed in Escherichia coli BL21(DE3) cells assessed as reduction in breakdown of cephalosporin FC-5 preincubated for 10 to 300 mins followed by cephalosporin FC-5 addition by fluorescence method.
A short description of assay [14]: Inhibition of Klebsiella pneumoniae class D serine beta-lactamase N-terminal His-tagged OXA-48 expressed in Escherichia coli BL21(DE3) cells assessed as reduction in breakdown of cephalosporin FC-5 in presence of aqueous sodium bicarbonate after 10 to 300 mins by fluorescence method.
Assay [15] is described as follows: Inhibition of bacterial class D serine beta-lactamase OXA-48 assessed as reduction in breakdown of cephalosporin FC-5 after 10 mins by fluorescence method. Also noted: species or system Bacteria. Put shortly:
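Run in SBL buffer (phosphate pH 7.4, 0.01% v/v Triton X-100) at room temperature with 5 μM FC5. Enzyme pre-incubated with inhibitor 10 min. IC50 from a four-parameter log(inhibitor) fit.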

Another assay relates to Bacteria. Nature of the assay: Reversible inhibition of bacterial class B1 metallo beta-lactamase NDM-1 assessed as reduction in breakdown of cephalosporin FC-5 after 15 to 180 mins by fluorescence method.
Assay [16] has as its system Escherichia coli. Nature of the assay: Inhibition of metallo beta-lactamase NDM-1 in Escherichia coli S117 assessed as potentiation of cefepime-induced antibacterial activity by measuring cefepime MIC at 10 ug/ml by agar dilution method (Rvb > 64 ug/ml). Put shortly:
(§4)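 Agar dilution MIC of meropenem or cefepime combined with the inhibitor, against NDM-1-producing clinical isolates of E. coli and K. pneumoniae. Interpreted per EUCAST/CLSI guidelines. Reference strain MICs within ±1 log2 dilution of reference values.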
In general terms: In agar dilution the substance is mixed into plates at graded concentrations.

The subject of assay [17] is Escherichia coli. Description: Inhibition of metallo beta-lactamase NDM-1 in Escherichia coli IR57 assessed as potentiation of cefepime-induced antibacterial activity by measuring cefepime MIC at 10 ug/ml by agar dilution method (Rvb > 64 ug/ml). An outline of the steps: as §4
Assay [18] has as its target Metallo-beta-lactamase type 2 (Klebsiella pneumoniae) (UniProt C7C422). Description: Inhibition of metallo beta-lactamase NDM-1 in Klebsiella pneumoniae B68-1 assessed as potentiation of cefepime-induced antibacterial activity by measuring cefepime MIC at 10 ug/ml by agar dilution method (Rvb > 64 ug/ml). An outline of the steps:
as §4

Assay [19] has the same target. Nature of the assay: Inhibition of metallo beta-lactamase NDM-1 in Klebsiella pneumoniae IR43 assessed as potentiation of cefepime-induced antibacterial activity by measuring cefepime MIC at 10 ug/ml by agar dilution method (Rvb > 64 ug/ml). An outline of the steps:
as §4

Assay [20] has as its system Escherichia coli. Nature of the assay: Inhibition of metallo beta-lactamase NDM-1 in Escherichia coli 91N assessed as potentiation of cefepime-induced antibacterial activity by measuring cefepime MIC at 10 ug/ml by agar dilution method (Rvb > 64 ug/ml). Put shortly: as §4
The test system of assay [21] is Escherichia coli. Description: Inhibition of metallo beta-lactamase NDM-1 in Escherichia coli S117 assessed as potentiation of meropenem-induced antibacterial activity by measuring meropenem MIC at 10 ug/ml by agar dilution method (Rvb > 64 ug/ml). Put shortly:
as §4

The test system of assay [22] is Escherichia coli. Nature of the assay: Inhibition of metallo beta-lactamase NDM-1 in Escherichia coli IR57 assessed as potentiation of meropenem-induced antibacterial activity by measuring meropenem MIC at 10 ug/ml by agar dilution method (Rvb > 64 ug/ml). Put shortly:
as §4

For assay [23], the target named is Metallo-beta-lactamase type 2 (Klebsiella pneumoniae) (UniProt C7C422). Description: Inhibition of metallo beta-lactamase NDM-1 in Klebsiella pneumoniae B68-1 assessed as potentiation of meropenem-induced antibacterial activity by measuring meropenem MIC at 10 ug/ml by agar dilution method (Rvb > 64 ug/ml). An outline of the steps:
as §4

In assay [24] the test system is Escherichia coli. Description: Inhibition of metallo beta-lactamase NDM-1 in Escherichia coli 91N assessed as potentiation of meropenem-induced antibacterial activity by measuring meropenem MIC at 10 ug/ml by agar dilution method (Rvb > 64 ug/ml). Put shortly:
as §4

Chain of Metallo-beta-lactamase type 2 (Klebsiella pneumoniae) (C7C422 whole entry): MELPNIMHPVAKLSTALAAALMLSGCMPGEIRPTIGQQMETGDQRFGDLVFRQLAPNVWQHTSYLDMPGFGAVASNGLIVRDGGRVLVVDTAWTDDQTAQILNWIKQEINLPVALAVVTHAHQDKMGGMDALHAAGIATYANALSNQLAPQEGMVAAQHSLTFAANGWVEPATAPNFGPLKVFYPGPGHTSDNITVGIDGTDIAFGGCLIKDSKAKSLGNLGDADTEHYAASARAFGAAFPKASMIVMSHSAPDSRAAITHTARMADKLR
Chain of Beta-lactamase OXA-10 (P14489 whole entry): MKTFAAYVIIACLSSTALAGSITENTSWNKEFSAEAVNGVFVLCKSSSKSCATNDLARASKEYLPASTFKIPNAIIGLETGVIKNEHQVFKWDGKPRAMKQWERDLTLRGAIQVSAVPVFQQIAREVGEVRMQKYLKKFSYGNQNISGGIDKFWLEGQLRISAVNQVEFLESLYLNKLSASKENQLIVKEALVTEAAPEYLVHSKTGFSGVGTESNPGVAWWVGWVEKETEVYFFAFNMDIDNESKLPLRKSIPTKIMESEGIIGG

In the case of `O=C(O)C[C@@H]1CC[C@H](NC(=O)Cc2cccs2)B(O)O1` [VABORBACTAM], the pIC50 is 3.90 in assay [1]; 3.20 in assay [2]; 3.40 in [3]; 3.50 in assay [4]; 3.20 in assay [5]; 3.47 in [6]. In addition, the pIC50 is 5.30 in assay [7], below 3.40 in assay [8], below 3.40 in assay [9] and 4.49 in assay [10].

Take `NCc1ccc(C(=O)N[C@H]2Cc3cccc(C(=O)O)c3OB2O)cc1`: the pIC50 at Beta-lactamase OXA-10 is 5.29; in assay [3], 7.07; in [5] it was below 4.00; in [11], 6.00; in [12], 7.54; in assay [13] it was 6.92. In addition, the pIC50 in assay [14] was 5.59.

Consider `NCCN[C@H]1CC[C@H](CC(=O)N[C@H]2Cc3cccc(C(=O)O)c3OB2O)CC1`, for which the pIC50 in [1] was 5.60; in [4] it was 9.30; in [5] it was 5.60; in [6] it was below 5.00; in [7], 6.52; in [8], 6.63. Also, the pIC50 in [9] was 6.19; in [15] it was 6.27; in assay [10] it was 5.62. Further, in the assay on Bacteria, the inhibition result is “Active”. For the same molecule, the MIC with Escherichia coli [16] is 16 µg/mL; in the assay on Escherichia coli [17] it was 8 µg/mL; in assay [18], 0.5 µg/mL; in assay [19], 0.5 µg/mL; in the assay on Escherichia coli [20] it was 4 µg/mL; in the assay on Escherichia coli [21], 1 µg/mL. Further, the MIC with Escherichia coli [22] came out at 0.5 µg/mL; in assay [23], 0.5 µg/mL; in the assay on Escherichia coli [24], 0.125 µg/mL.

What is called pIC50 is −log10 of the IC50, conventionally taken in molar units.

The values are drawn from ChEMBL document CHEMBL4321803 (J Med Chem, 2019).
